Measurements taken from PubChem BioAssay.
Active and inactive are the calls of the source.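 Rule for the calls, unless noted: active = Her2 level under about 52% in both replicate screens, with viability over 70% of control (limit read from the data); inconclusive = Her2 under the limit in one screen only, or viability under 70%; inactive = Her2 level above the set limit.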

Tests used:
[1] = reducers of endogenous Her2 protein level, primary screen, SKBR3 breast tumor cells, AlphaScreen, ATP viability (AID 461); details: 18-24 h, measured here: SKBR3 viability, ATP luminescence, at 10 µM;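 for Her2 level: lower value means less Her2 protein in the cells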;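 for viability: percent of carrier control wells set as 100% viability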
[2] = target: Receptor tyrosine-protein kinase erbB-2 (Homo sapiens) (UniProt P04626); assay: as above; details: 18-24 h, at 10 µM, stronger effect = lower value
[3] = SK-BR-3 cell growth inhibitors, pilot screen, 24 h, human (AID 572;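 active = viability at or below 10% of carrier control in both of two separate runs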;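 note: compound exposure lasted between 18 and 24 h rather than exactly 24 h; 100% = carrier-treated control wells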); details: SK-BR-3 viability, CellTiter-Glo luminescence, at 10 µM, stronger effect = lower value
[4] = HUVEC growth inhibition – cell-based, human, primary screen (AID 575;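 active = viability at or below 30% in both replicate assays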;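 note: 100% = median of untreated cell wells with 0.1% DMSO on each plate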); details: HUVEC proliferation, CellTiter-Glo luminescence, 72 h; at 10 µM; stronger effect = lower value
Procedure, shortened: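 Assay system: primary human umbilical vein endothelial cells / Buffer or medium: endothelial basal medium with 2% FBS plus growth supplements / Compound dosing: one dose, 10 µM final, 0.1% DMSO / Timing: 72 h treatment at 37 °C / Signal: CTG luminescence / Benchmarks: 32 DMSO-only cell-control wells (high), 32 MePR drug-control wells (low) per plate / Plate: collagen-coated 384-well format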

[5] = growth inhibitors of H69AR lung tumor, primary screen, human, duplicate replicates (AID 580;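 active = viability at or under a set limit in both replicates, limit being median viability minus 3 SD, cut at about 48% in these data, passing the limit was not always enough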;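 note: 100% = mean luminescence of untreated wells and 0% = no signal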); details: H69AR lung tumor cells viability, ATP luminescence, 72 h; at 10 µM; stronger effect = lower value
[6] = reversal of MRP1-mediated doxorubicin resistance, pilot screen, H69AR cells, doxorubicin co-treatment (AID 601;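 active = viability loss from added drug above about 55%, and viability with drug at most 40%, in both replicates, limit read from the data, passing the limit was not always enough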); details: CellTiter-Glo, 72 h, at 10 µM; for differential viability (reversal): stronger effect = higher value
[7] = 384-well plate pilot, post-Golgi transport modulator project, inhibition of yeast transport mutant growth (AID 636; in the data active = inhibition above about 31%); details: absorbance 615 nm, about 18 h, stronger effect = higher value
[8] = growth suppression of yeast trafficking mutant, preliminary HTS, modulators of trafficking downstream of Golgi apparatus project, 1536-format plate, OD 615 nm (AID 637; in the data active = inhibition above about 30%); details: yeast transport mutant growth, absorbance 615 nm, 18 h; stronger effect = higher value
[9] = H69AR cells + 2 uM doxorubicin, measured here: viability with 2 uM doxorubicin, stronger effect = lower value
[10] = H69AR cells, compound alone cytotoxicity

Sequence of Receptor tyrosine-protein kinase erbB-2 (Homo sapiens) (P04626 whole entry, looked up): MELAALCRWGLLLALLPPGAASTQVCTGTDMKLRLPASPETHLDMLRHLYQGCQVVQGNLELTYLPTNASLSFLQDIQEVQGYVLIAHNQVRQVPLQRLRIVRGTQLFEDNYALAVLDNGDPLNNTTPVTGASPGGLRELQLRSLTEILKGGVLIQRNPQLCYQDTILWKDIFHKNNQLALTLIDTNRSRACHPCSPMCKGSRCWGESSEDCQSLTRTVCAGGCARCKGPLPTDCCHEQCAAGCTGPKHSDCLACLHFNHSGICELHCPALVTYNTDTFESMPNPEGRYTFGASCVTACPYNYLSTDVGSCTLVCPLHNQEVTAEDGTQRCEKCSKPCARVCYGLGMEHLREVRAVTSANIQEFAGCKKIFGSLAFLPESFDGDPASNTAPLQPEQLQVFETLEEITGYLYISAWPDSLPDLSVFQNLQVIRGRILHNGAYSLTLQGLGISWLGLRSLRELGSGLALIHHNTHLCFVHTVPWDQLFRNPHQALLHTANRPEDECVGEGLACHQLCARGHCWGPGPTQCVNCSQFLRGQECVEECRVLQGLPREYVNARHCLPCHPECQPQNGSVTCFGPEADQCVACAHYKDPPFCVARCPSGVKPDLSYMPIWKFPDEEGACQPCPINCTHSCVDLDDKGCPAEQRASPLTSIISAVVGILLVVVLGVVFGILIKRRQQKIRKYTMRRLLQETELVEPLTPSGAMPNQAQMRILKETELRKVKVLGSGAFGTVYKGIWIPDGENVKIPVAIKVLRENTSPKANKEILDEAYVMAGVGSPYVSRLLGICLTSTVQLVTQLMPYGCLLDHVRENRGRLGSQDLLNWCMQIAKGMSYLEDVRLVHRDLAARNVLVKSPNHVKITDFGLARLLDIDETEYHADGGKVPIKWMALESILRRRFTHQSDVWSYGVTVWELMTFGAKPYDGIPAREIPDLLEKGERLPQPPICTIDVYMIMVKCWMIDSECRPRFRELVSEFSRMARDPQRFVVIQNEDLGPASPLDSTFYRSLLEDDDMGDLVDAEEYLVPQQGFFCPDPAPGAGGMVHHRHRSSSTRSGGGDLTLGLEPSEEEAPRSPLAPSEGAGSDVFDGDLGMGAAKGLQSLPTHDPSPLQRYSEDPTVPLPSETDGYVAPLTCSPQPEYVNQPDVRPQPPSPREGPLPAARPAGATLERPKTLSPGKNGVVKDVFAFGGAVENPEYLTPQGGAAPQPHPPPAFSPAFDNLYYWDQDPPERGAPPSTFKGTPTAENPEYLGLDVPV

Structure (SMILES)	viability [1] [%]	Her2 level [2]	viability [3]	viability [4]	viability [5]	differential viability (reversal) ([6]; H69AR cells + 2 uM doxorubicin)	viability [6, 9] [%]	viability [6, 10] [%]	inhibition [7]	inhibition [8]
CC(=O)c1c(C)nn(CC(O)COc2ccc3c(c2)CCC3)c1C (stereo not given)	93.5	105% (inactive)	93.5% (inactive)	94.4% (inactive)	87.4% (inactive)	3.44% (inactive)	83.9	87.4	1.33% (inactive)	-6.03% (inactive)
CCn1c(=O)c(C(=O)NCc2ccc(OC)cc2)c(O)c2ccccc21	86.5	89.5% (inactive)	86.5% (inactive)	46.7% (inactive)	73.2% (inactive)	-13.4% (inactive)	86.7	73.2	-3.46% (inactive)	-8.5% (inactive)
CCN(CCCNC(=O)C1CCCN(S(=O)(=O)c2cnc[nH]2)C1)c1ccccc1 (stereo not given)	94	93% (inactive)	94% (inactive)	104% (inactive)	94.8% (inactive)	6.6% (inactive)	88.2	94.8	-1.87% (inactive)	-1.64% (inactive)
Cn1ccnc1SCCC#N	100	89.5% (inactive)	100% (inactive)	92.5% (inactive)	99% (inactive)	1.65% (inactive)	97.3	99	-2% (inactive)	11% (inactive)
CCN(C(=O)CCc1nc(-c2ccccc2F)no1)c1cc(OC)ccc1OC	87.5	130% (inactive)	87.5% (inactive)	68.1% (inactive)	92.4% (inactive)	-2.4% (inactive)	94.8	92.4	1.71% (inactive)	0.33% (inactive)
COc1cccc(C(=O)OCn2nnc3ccccc3c2=O)c1	88	92.5% (inactive)	88% (inactive)	108% (inactive)	114% (inactive)	4.58% (inactive)	109	114	-0.13% (inactive)	16.5% (inactive)
O=C(CN1C(=O)CC(c2ccco2)Sc2ccccc21)Nc1ccccc1F (stereo not given)	82.5	82% (inactive)	82.5% (inactive)	72.2% (inactive)	84.3% (inactive)	3.75% (inactive)	80.6	84.3	0% (inactive)	-0.83% (inactive)
CC1(C)Cc2noc(N)c2C(C)(C)N1OC(=O)c1ccco1	118	82.5% (inactive)	118% (inactive)	93.1% (inactive)	94.5% (inactive)	2.83% (inactive)	91.7	94.5	-3.55% (inactive)	3.81% (inactive)
COc1ccc(NC(=O)CN(c2ccc(C)cc2)S(C)(=O)=O)c(OC)c1	90	118% (inactive)	90% (inactive)	84.8% (inactive)	101% (inactive)	11.9% (inactive)	89.4	101	-2.63% (inactive)	-3.5% (inactive)
c1ccc(-n2c(Sc3cnccn3)nnc2-c2cccs2)cc1	114	109% (inactive)	114% (inactive)	89.1% (inactive)	95.8% (inactive)	7.33% (inactive)	88.5	95.8	-5.41% (inactive)	-3.49% (inactive)
Nc1nc(C2C(=O)CCCC2=O)cs1	97.5	99.5% (inactive)	97.5% (inactive)	102% (inactive)	103% (inactive)	5.64% (inactive)	97.6	103	-2.89% (inactive)	4.1% (inactive)
Cc1cc(C)c(Cn2c(=O)n(CCCC(=O)NCc3ccco3)c(=O)c3ccccc32)c(C)c1	99	97.5% (inactive)	99% (inactive)	89.4% (inactive)	94.9% (inactive)	11.4% (inactive)	83.5	94.9	-1.45% (inactive)	9.18% (inactive)
O=C(CN(Cc1ccco1)C(=O)CNS(=O)(=O)c1ccc(Cl)cc1)NCc1ccc(F)cc1	118	106% (inactive)	118% (inactive)	83.4% (inactive)	81.4% (inactive)	-5.12% (inactive)	86.5	81.4	-0.53% (inactive)	1.77% (inactive)
COC(=O)c1ccccc1S(=O)(=O)N(CCCO)Cc1cc2c(C)ccc(C)c2[nH]c1=O	84.5	106% (inactive)	84.5% (inactive)	75.3% (inactive)	79.3% (inactive)	-2.33% (inactive)	81.6	79.3	-4.73% (inactive)	-5.25% (inactive)
CCOC(=O)CNC(=O)CSc1ncnc2c1cnn2Cc1ccccc1	96	82.5% (inactive)	96% (inactive)	54.5% (inactive)	100% (inactive)	10.3% (inactive)	90.1	100	-5.84% (inactive)	-6.56% (inactive)
CC(=O)N1CCN(S(=O)(=O)c2cccc(C(=O)Nc3ccc4c(c3)CCC4)c2)CC1	76.5	90.5% (inactive)	76.5% (inactive)	77.9% (inactive)	98% (inactive)	4.81% (inactive)	93.2	98	-5.53% (inactive)	5% (inactive)
COc1ccc(OCC(O)Cn2c(Br)nc3c2c(=O)[nH]c(=O)n3C)cc1 (stereo not given)	84	72% (inactive)	84% (inactive)	62.8% (inactive)	28.5% (active)	-28.6% (inactive)	57.1	28.5	-4.4% (inactive)	10.7% (inactive)
CC1(C)Cc2c(c(N3CCOCC3)nc3sc(C#N)c(N)c23)CS1	92	122% (inactive)	92% (inactive)	85.2% (inactive)	83.3% (inactive)	-1.22% (inactive)	84.5	83.3	0.9% (inactive)	-8.67% (inactive)
O=C(CSc1nc2ccccc2s1)N1CCOCC1	119	106% (inactive)	119% (inactive)	83.6% (inactive)	90.4% (inactive)	-6.72% (inactive)	97.1	90.4	-2.27% (inactive)	-9.03% (inactive)
CC(C)CC(=O)CN1C(=O)C2(OCCO2)c2ccccc21	93.5	107% (inactive)	93.5% (inactive)	101% (inactive)	89.6% (inactive)	-6.21% (inactive)	95.8	89.6	-5.14% (inactive)	1.83% (inactive)
CCOC(=O)c1ccccc1NC(=O)CSc1nc2c(c(=O)n(C)c(=O)n2C)n1C	100	92% (inactive)	100% (inactive)	101% (inactive)	92.4% (inactive)	6.47% (inactive)	85.9	92.4	-1.58% (inactive)	0.16% (inactive)
CC(C)(C)N(Cc1cc2ccccc2[nH]c1=O)C(=O)C1CCCCC1	104	118% (inactive)	104% (inactive)	69.4% (inactive)	86.1% (inactive)	3.29% (inactive)	82.8	86.1	-3.2% (inactive)	-7.21% (inactive)
Cc1ccc(-c2c3c(=O)n(C)c(=O)n(C)c3cn2CCCN2CCOCC2)cc1	144	102% (inactive)	144% (inactive)	103% (inactive)	77.8% (inactive)	-4.19% (inactive)	82	77.8	-7.5% (inactive)	-0.95% (inactive)
O=C(NCc1ccco1)C1CC(=O)N(c2ccc(F)cc2)C1 (stereo not given)	96.5	97% (inactive)	96.5% (inactive)	108% (inactive)	108% (inactive)	16% (inactive)	91.5	108	-0.93% (inactive)	-1.61% (inactive)
CCn1c(C)c(CCC(=O)O)c(=O)n2nc(-c3ccccc3OC)cc12	91	104% (inactive)	91% (inactive)	100% (inactive)	87.4% (inactive)	-1.22% (inactive)	88.6	87.4	-0.14% (inactive)	23.6% (inactive)
COC(=O)c1cc(Br)c(=O)n(Cc2cccnc2)c1	108	81.5% (inactive)	108% (inactive)	95.9% (inactive)	97.3% (inactive)	17% (inactive)	80.3	97.3	-3.95% (inactive)	0.18% (inactive)
NC1=NC(c2ccc(Br)cc2)n2c(nc3ccccc32)N1 (stereo not given)	90	82% (inactive)	90% (inactive)	75.5% (inactive)	81.4% (inactive)	4.81% (inactive)	76.6	81.4	-5.13% (inactive)	-6% (inactive)
O=C(NCN1CCCCC1)c1cnccn1	95.5	86% (inactive)	95.5% (inactive)	103% (inactive)	89.9% (inactive)	-16.5% (inactive)	106	89.9	-2.47% (inactive)	-1.15% (inactive)
